Assay results as given in ChEMBL document CHEMBL1126194, “Synthesis and functional evaluation of a peptide derivative of 1-beta-D-arabinofuranosylcytosine” (J Med Chem, 1992).

Key:
L1210 [1] = assay: Inhibition of L1210 lymphoid leukemia cells 24 hr after administration (length of preincubation=0 hr); format: functional, cell-based; conditions: Mus musculus
In short: (§1)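 L1210 cells (2×10^4/well) exposed continuously to serially diluted compound in Fischer's medium with 10% horse serum for up to 72 h. Viable cells were counted by Trypan blue exclusion at 24, 48 and 72 h. IC50 is the concentration giving 50% growth inhibition, estimated from response curves of three separate experiments.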

[2] = Half life in human plasma; format: ADME
In short: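 Compound ([…]) incubated in 1 mL fresh human plasma at 37 °C against a buffer reference; hydrolysis followed by change in absorption at 325 nm (ϵ 1.55). Initial concentration about 2 × 10^-4 M; apparent first-order kinetics, with the pseudo-first-order rate constant given by k = 0.693/t1/2.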

L1210 [3] = assay: Inhibition of L1210 lymphoid leukemia cells 72 hr after administration (length of preincubation=0 hr); format: functional, cell-based; conditions: Mus musculus; in short: as §1
L1210 [4] = assay: Inhibition of L1210 lymphoid leukemia cells 48 hr after administration (length of preincubation=0 hr); format: functional, cell-based; conditions: Mus musculus; in short: as §1

| Structure (SMILES) | IC50 (L1210 [1]) [nM] | half-life [2] [h] | IC50 (L1210 [3]) [nM] | IC50 (L1210 [4]) [nM] |
| --- | --- | --- | --- | --- |
| CC(C)C[C@H](NC(=O)[C@H](N)C(C)C)C(=O)N[C@@H](CCCCN)C(=O)N(C)c1ccn([C@@H]2O[C@H](CO)[C@@H](O)[C@@H]2O)c(=O)n1.N=C(N)c1ccc(CS(=O)(=O)F)cc1 | 1000 | 5.5 | 10 | 5 |
| Nc1ccn([C@@H]2O[C@H](CO)[C@@H](O)[C@@H]2O)c(=O)n1 [CYTARABINE] | 100 |  | 10 | 10 |
